Bioassay records: PubChem, several laboratories
Rows were chosen to be rich in hits. Some 2% of all compounds tested hit in one or more screens of this group.
NR2E3 ag-1 – agonists of human NR2E3 nuclear receptor. CHO-S Gal4-NCOR/VP16-NR2E3 two-hybrid, luciferase. inhibition of corepressor binding, % at 3.98 µM. hit rate 0.35% among 360,000. AID 602229;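 active = inhibition above the mean of all tested compounds plus 3 SD, cut at about 70% in these data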;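 note: 0% = DMSO with NR2E3 transfected cells and 100% = cells lacking NR2E3 construct; higher means lower luciferase signal from less NR2E3 corepressor binding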
Target sequence (Q9Y5X4 whole entry, looked up, the tested form may be a part): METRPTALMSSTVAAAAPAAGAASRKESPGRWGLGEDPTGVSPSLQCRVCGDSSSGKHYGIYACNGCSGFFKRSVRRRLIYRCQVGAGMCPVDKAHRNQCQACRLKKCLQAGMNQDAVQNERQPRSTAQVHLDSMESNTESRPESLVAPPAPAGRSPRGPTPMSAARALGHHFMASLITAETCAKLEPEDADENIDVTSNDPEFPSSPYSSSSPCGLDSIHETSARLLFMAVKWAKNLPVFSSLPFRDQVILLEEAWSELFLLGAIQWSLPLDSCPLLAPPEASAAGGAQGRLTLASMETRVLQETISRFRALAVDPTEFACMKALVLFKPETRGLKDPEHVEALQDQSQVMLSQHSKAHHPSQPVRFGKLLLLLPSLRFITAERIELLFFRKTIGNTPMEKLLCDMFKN
Myeloid diff 2 – myeloid differentiation induction; ER-HoxA9 myeloid progenitors, lysozyme-GFP differentiation, flow cytometry; calls only at 10 µM; hit rate 1% among 360,000; AID 624256;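 active = normalized GFP-positive differentiation at or above the plate's own cutoff, the solvent-only control mean plus 3 SD; inconclusive = no clear call, values can overlap the other calls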;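 note: cells exposed to compound for four days before flow analysis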
T cell HTS – T cell immune modulators affecting CD8 T cell-vesicle binding. 2C CD8+ T cell-vesicle binding, flow cytometry; active compounds read low. response (vesicle binding), % at 7 µM. hit rate 0.068% among 330,000;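 active = response, share of CD8 T cells binding vesicles, and their 90th percentile fluorescence all below set limits, cut at about 80% in these data, passing the limit was not always enough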;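 note: values below 100% mean blocked vesicle binding to the CD8+ T cells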
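Assay system: 2C TCR transgenic mouse naive CD8+ T cells, MACS-purified | Read-out: CD8+ gate FL2 mean fluorescence as % of same-row positive control | Signal: High-throughput flow cytometry with anti-B7-1 and anti-CD8 staining | Timing: Binding step 1.5 h, 37 °C, antibody labelling 20 min, ice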
NR2E3 ag-2 – agonists of human nuclear receptor NR2E3. inhibition of corepressor binding, % at 4.78 µM. AID 2300. Q9Y5X4. GST-NR2E3/biotin-RetCOR TR-FRET, 1536-well. hit rate 0.12% among 320,000;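 active = percent inhibition above the cutoff of mean plus 3 SD of all tested compounds, set per screening campaign, cut at about 20% in these data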;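 note: 0% = DMSO wells and 100% = biotin wells as full block of FRET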
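Material: NR2E3–RetCOR corepressor complex / Incubation: Compound–protein incubation for 5 h at 4 °C / Dosing: compound at 4.8 µM, single dose / Detection: time-resolved FRET / Benchmarks: high control biotin, low control 0.6% DMSO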
FXN GAA850 act – activators of GAA850 frataxin (FXN) promoter; HEK293 lucGAA850 FXN promoter luciferase reporter, 24 h; percent of 10 µM SAHA response; activation, % at 6 µM; hit rate 0.56% among 360,000;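 active = activation above the average of all compounds screened plus 3 SD, cutoff fixed separately per campaign, cut at about 7.5% in these data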;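 note: 0% = DMSO wells and 100% = 10 µM SAHA wells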
NR2E3 ag confirm – confirmation of human NR2E3 agonists; shares compounds with NR2E3 ag-1; CHO-S mammalian two-hybrid NR2E3-NCOR, luciferase luminescence; inhibition, % at 3.98 µM; hit rate 51% among 2,300; AID 624378;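 active = average inhibition above a cutoff equal to the mean inhibition of all tested compounds plus one SD, cut at about 70% in these data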;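 note: 0% = DMSO in NR2E3 cells and 100% = DMSO in cells lacking NR2E3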
GAL4-VP16 luc – reduces GAL4-VP16 reporter signal in NR2E3 counterscreen; hit rate 29% among 2,300; shares compounds with NR2E3 ag-1; CHO-S GAL4-VP16 luciferase reporter, luminescence; inhibition, % at 3.98 µM; AID 624379;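 active = mean inhibition above a cutoff equal to the average over all tested compounds plus one standard deviation, cut at about 70% in these data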;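 note: luciferase from a UAS reporter driven by GAL4-VP16 transactivation; 0% = DMSO with VP16-transfected cells and 100% = DMSO with cells lacking VP16; higher means less reporter light so more repression of VP16 activity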
The depositor's hits bear a star; i = inactive; u = inconclusive; x = no result given; + = active, no number.

SMILES	NR2E3 ag-1	Myeloid diff 2	T cell HTS	NR2E3 ag-2	FXN GAA850 act	NR2E3 ag confirm	GAL4-VP16 luc
Cc1ccc2nc(/C(C#N)=C/c3ccccc3C(=O)O)[nH]c2c1	-94.7	i	222.7	-1.4	4.8	x	x
Cc1cccnc1CN1CCN(C(=O)c2cc(COc3ccc4ncccc4c3)on2)CC1	78.3*	i	154.2	-5.8	-1.3	99.0*	87.8*
Cc1ccc([C@H]2C(C(=O)O)=CC[C@@H](c3ccc(Cl)cc3)N2S(=O)(=O)c2ccccc2C)cc1	48.0	i	279.5	x	-0.5	27.6	30.7
Cc1cnc(NC(=O)Cc2ccc(Br)cc2)s1	60.1	i	420.3	-1.4	2.6	91.2*	5.0
CCC(=O)Nc1cc2nn(-c3ccc(C)cc3)nc2cc1C	48.7	i	33.3	2.1	-9.0	-23.4	-99.2
Cc1ccc(/C=N/NC(=O)c2nnn(-c3nonc3N)c2-c2ccc3c(c2)OCO3)s1	-18.9	i	384.0	0.5	0.6	x	x
CNc1nc(-c2ccc(S(=O)(=O)N3CCCCC3)cc2)cs1	53.8	i	367.7	7.1	1.1	-27.3	-6.6
Cc1ccc(C(=O)/C=C/c2ccccc2[N+](=O)[O-])cc1	-184.2	i	529.4	2.5	3.1	x	x
CC(C)c1cc(Cn2c3ccccc3c(=O)n2C(C)Cn2cc(CCCC#N)nn2)on1 (configuration not stated)	x	i	x	x	x	x	x
O=C(Nc1ccc2c(c1)OCCO2)C(c1ccnc2ccccc12)N1CCN(c2ccc(C(F)(F)F)cn2)CC1 (configuration not stated)	57.7	i	x	x	x	29.2	1.5
CCCCN(C(=O)c1cccc(S(=O)(=O)N2CCN(C)CC2)c1)c1c(N)n(CCC)c(=O)[nH]c1=O	5.5	i	384.7	2.9	1.8	x	x
CS(=O)(=O)N(CC(=O)N1CCN(c2cccc(Cl)c2)CC1)C1CCCCC1	-24.4	i	195.9	-3.9	1.6	x	x
CN1c2ccccc2C(C)(C)C12C=Nc1c(cc(N3CCOCC3)c3ccccc13)O2 (configuration not stated)	9.6	i	x	x	1.8	x	x
CC1=C/C(=N\NC(=S)Nc2cccnc2)CC(C)(C)C1	80.2*	u	x	x	3.1	-24.6	0.7
CCOc1cc(C)c(S(=O)(=O)Nc2ccc3cn[nH]c3c2)cc1C	90.6*	i	256.0	-3.4	-0.8	85.7*	69.9
COC(=O)Cn1c2ccc(F)cc2c2nc(C)sc21	-4.5	i	203.6	3.2	0.0	x	x
COC/C=C/C1=CC2=CC(=O)C(C)(OC(=O)c3cnc4ccccc4n3)C(=O)C2=CN1C1CCCC1 (configuration not stated)	x	x	462.4	3.4	x	x	x
CC(C)c1nnc(NC(=O)CCC(=O)Nc2ccc(Cl)cc2)s1	-5.9	i	i	-0.9	0.4	x	x
COc1cc(S(=O)(=O)n2ccc(C)n2)ccc1Cl	-29.8	i	481.5	2.0	-0.3	x	x
Cc1ccc(S(=O)(=O)N2CCOCC2)cc1C(=O)Nc1ccc(N2CCCCCC2)cc1	69.2	i	x	x	-2.2	50.4	47.4
CN(C)c1ncnc2c1ccn2C1OC(CO)C(O)C1O (configuration not stated)	69.5	u	x	x	-2.1	72.1*	29.0
CCCNC(=O)C1(C)CCN(Cc2cc3ccccc3o2)C1 (configuration not stated)	31.9	i	x	x	0.4	x	x
COc1cccc(C(NC(C)=O)c2nc(-c3cccc(F)c3)cs2)c1 (configuration not stated)	22.7	i	x	x	-1.5	x	x
Cc1nc2ccc(C(=O)NCCc3c[nH]c4ccccc34)cn2c1N(C)C(=O)CCc1ccccc1	25.7	i	x	x	-0.6	x	x
COc1ccccc1NC(=O)/C(=C/c1cccc([N+](=O)[O-])c1)c1ccccc1	-2.4	i	263.6	-2.0	0.7	x	x
SMILES	NR2E3 ag-1	Myeloid diff 2	T cell HTS	NR2E3 ag-2	FXN GAA850 act	NR2E3 ag confirm	GAL4-VP16 luc
CCSc1nsc(NC(=O)Nc2cccc(F)c2)n1	93.0*	i	228.9	2.9	-7.7	98.9*	83.5*
CC(C)(C)c1ccc(CC(=O)N2CCC2(C)C(=O)Nc2ccc3[nH]ncc3c2)cc1 (configuration not stated)	57.0	i	x	x	1.9	36.8	44.9
Cc1nc2ccc(NS(=O)(=O)c3ccc4c(c3)OCCO4)cc2s1	94.2*	+	152.4	-4.2	-3.0	97.3*	91.1*
COC(=O)C[C@@H]1CC[C@@H](NS(=O)(=O)c2ccc(F)cc2)[C@@H](CO)O1	x	i	x	x	x	x	x
N#C/C(=N\Nc1ccc(Cl)cc1)C(N)=S	67.3	i	i	0.6	-2.2	-14.0	5.5
COc1ccc(CCNc2ccc(N3C(=O)CC(C)C3=O)cc2[N+](=O)[O-])cc1OC (configuration not stated)	74.8*	i	370.5	2.1	-1.6	57.1	73.2*
Cc1nc2ccccc2n1Cc1ccc(Br)cc1	84.2*	i	328.3	3.7	-1.9	94.1*	85.3*
O=C(Nc1ccc(Cc2ccncc2)cc1)c1ccc(S(=O)(=O)N2CCOCC2)cc1	53.0	i	236.3	-0.9	-0.6	58.0	56.6
CCC1(C2=CCCCC2)C(=O)NC(=S)N=C1N (configuration not stated)	14.2	i	x	x	-0.8	x	x
Cc1ccc2[nH]c3c(N4CCN(Cc5ccccc5)CC4)ncnc3c2c1	78.7*	i	618.2	-2.2	-0.8	88.4*	74.3*
Cc1ccc2nc(SCC(=O)N/N=C/c3ccco3)cc(C)c2c1	-22.0	i	i	-3.3	0.0	x	x
Cc1cc(C)n2c(Nc3ccc4c(c3)OCCO4)c(CC(C)C)nc2n1	-8.4	i	x	x	x	x	x
C=CCN1C(=O)S/C(=C/c2ccc(Sc3nc4ccccc4[nH]3)o2)C1=O	49.9	i	466.0	-1.6	2.9	81.2*	68.8
COCCn1c(C)c(C)c2c(NCCc3ccccc3)ncnc21	52.1	i	484.9	x	-8.3	0.7	-94.0
c1ccc(Oc2c3ccccc3nc3ccccc23)cc1	x	x	246.5	-2.3	x	x	x
COc1ccc(N=C2SCC(=O)N2CCc2ccc(OC)c(OC)c2)cc1	0.1	i	163.2	0.3	-0.4	x	x
O=C(NCc1cccc(Cl)c1)c1ccc(-n2ccnc2)c2ccoc12	4.4	i	x	x	1.4	x	x
Cc1ccc(OCC(=O)c2cc(C)n(Cc3cccs3)c2C)c([N+](=O)[O-])n1	84.0*	i	186.4	1.3	-10.9	92.9*	87.7*
CN(CC(=O)Nc1ccc(Cl)cc1)Cc1cc(=O)n2ccsc2n1	15.8	i	481.9	0.2	0.8	x	x
N#C/C(=N\Nc1ccccc1)C(N)=S	10.4	i	174.9	-9.2	-1.7	x	x
CCOC(=O)C1=C[C@@H](C2CCCCC2)N(S(=O)(=O)c2ccc([N+](=O)[O-])cc2)[C@H]1c1ccccc1	74.3*	i	x	x	x	51.8	43.0
